According to ChEMBL document CHEMBL4308903, “Synthesis of amides from (E)-3-(1-chloro-3,4-dihydronaphthalen-2-yl)acrylic acid and substituted amino acid esters as NorA efflux pump inhibitors of Staphylococcus aureus” (Bioorg Med Chem, 2019):
Calls of active or inactive are those of the source. The calls are words filed in the database; no cut-off is given here.

Assays:
[1] = system: Staphylococcus aureus; assay: Growth inhibition of Staphylococcus aureus 1199 at 50 ug/ml by broth microdilution method; type: organism-based
[2] = target: T1, Quinolone resistance protein NorA (Staphylococcus aureus) (UniProt P0A0J7); assay: Inhibition of NorA in Staphylococcus aureus 1199B assessed as minimum concentration required to effectively reduce ciprofloxacin MIC by four fold by broth checkerboard microdilution method
T1 sequence (whole entry): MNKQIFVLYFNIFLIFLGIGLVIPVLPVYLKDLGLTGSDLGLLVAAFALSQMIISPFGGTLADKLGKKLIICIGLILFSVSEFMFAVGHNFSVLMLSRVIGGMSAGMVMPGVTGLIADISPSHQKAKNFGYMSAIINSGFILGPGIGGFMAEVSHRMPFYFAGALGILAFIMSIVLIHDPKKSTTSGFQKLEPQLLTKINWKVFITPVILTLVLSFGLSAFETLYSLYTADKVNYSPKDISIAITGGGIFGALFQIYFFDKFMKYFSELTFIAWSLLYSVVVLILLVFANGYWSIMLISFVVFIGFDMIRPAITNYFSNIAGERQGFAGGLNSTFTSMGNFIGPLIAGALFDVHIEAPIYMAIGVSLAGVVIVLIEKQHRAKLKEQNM
In short: (§1)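 Broth checkerboard microdilution in cation-adjusted Mueller–Hinton broth. Compounds tested at seven concentrations (50-0.7 μg/mL) against twofold serial dilutions of ciprofloxacin (32-0.06 μg/mL). MEC is the minimum concentration that lowers the ciprofloxacin MIC fourfold. Piperine and SK-20 served as reference EPIs.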

[3] = target: T1, Quinolone resistance protein NorA (Staphylococcus aureus); assay: Inhibition of NorA in Staphylococcus aureus 1199B assessed as reduction in ethidium bromide efflux at 50 uM measured after 5 mins by fluorescence assay relative to control
In short: (§2)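 SA-1199B grown on tryptone soya agar. Ethidium bromide efflux followed by fluorescence (excitation 530 nm, emission 600 nm) over 5 min with compound at 0–50 μM. Run in triplicate. Percent inhibition calculated from mean values against the no-inhibitor control.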

[4] = system: Staphylococcus aureus; assay: Growth inhibition of norA-deleted Staphylococcus aureus K1758 at 50 ug/ml by broth microdilution method; type: organism-based
In short: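 MIC determined by broth microdilution in cation-adjusted Mueller–Hinton broth following CLSI guidelines. MIC is the lowest concentration giving no visible growth.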

[5] = target: T1, Quinolone resistance protein NorA (Staphylococcus aureus); assay: Inhibition of NorA Staphylococcus aureus 1199B assessed as reduction in ethidium bromide efflux at 6.25 to 50 uM measured after 5 mins by fluorescence assay relative to control; in short: as §2
[6] = system: Staphylococcus aureus; assay: Potentiation of ciprofloxacin-induced antibacterial activity in Staphylococcus aureus 1199 assessed as reduction in ciprofloxacin MIC at 0.8 to 50 ug/ml by broth checkerboard microdilution method relative to control; type: functional; in short: as §1
[7] = system: Staphylococcus aureus; assay: Potentiation of ciprofloxacin-induced antibacterial activity in norA-deleted Staphylococcus aureus K1758 assessed as reduction in ciprofloxacin MIC at 0.8 to 50 ug/ml by broth checkerboard microdilution method relative to control; type: functional; in short: as §1
[8] = target: T1, Quinolone resistance protein NorA (Staphylococcus aureus); assay: Inhibition of NorA in Staphylococcus aureus 1199B assessed as […] at 25 uM measured at 5 mins interval for 60 mins by fluorescence assay relative to control; conditions: in the assay text read “for 30 mins” for “for 60 mins”
In short: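 Ethidium bromide accumulation measured in SA-1199B cells preloaded with ethidium bromide, with compound at 25 μM. Fluorescence gain (excitation 530 nm, emission 600 nm) recorded at 5-min intervals.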

[9] = target: T1, Quinolone resistance protein NorA (Staphylococcus aureus); assay: Inhibition of NorA Staphylococcus aureus 1199B assessed as reduction in ethidium bromide efflux at 6.25 to 50 uM measured at 5 mins interval for 30 mins by fluorescence assay relative to control
[10] = target: T1, Quinolone resistance protein NorA (Staphylococcus aureus); assay: Inhibition of NorA in Staphylococcus aureus 1199B assessed as reduction in ethidium bromide efflux at 50 uM measured over 5 mins interval for 30 mins by fluorescence assay relative to control
[11] = target: T1, Quinolone resistance protein NorA (Staphylococcus aureus); assay: Inhibition of NorA in Staphylococcus aureus 1199B assessed as assessed as potentiation of ciprofloxacin-induced antibacterial activity by measuring reduction in ciprofloxacin MIC at 25 to 50 ug/ml by broth checkerboard microdilution method relative to control; in short: as §1
[12] = system: HepG2; assay: Cytotoxicity against human HepG2 cells assessed as reduction in cell viability at 100 uM after 24 hrs by MTT assay; type: cell-based; conditions: hepg2, 24 h
In short: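 HepG2 monolayer (1×10^6 cells/well) in high-glucose DMEM exposed to 50 and 100 μM in triplicate for 24 h at 37°C, 5% CO2. MTT added, then formazan absorbance read at 570 nm. Percent cytotoxicity calculated against tamoxifen positive control (10 and 20 µg/mL) and untreated healthy cells.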

[13] = system: Staphylococcus aureus; assay: Potentiation of ciprofloxacin-induced antibacterial activity in Staphylococcus aureus 1199 assessed as minimum concentration required to effectively reduce ciprofloxacin MIC by four fold by broth checkerboard microdilution method; type: functional; conditions: read-out: MEC; in short: as §1

SMILES	growth inhibition (GI) [1]	MEC [2]	inhibition [3]	growth inhibition (GI) [4]	inhibition [5]	fold change (FC) [6]	fold change (FC) [7]	inhibition [8]	inhibition [9]	inhibition [10]	fold change (FC) [11]	Activity [12]	minimal effective concentration [13]
COC(=O)[C@@H](NC(=O)/C=C/C1=C(Cl)c2ccccc2CC1)C(C)C	Non-Toxic	3.12 µg/mL	67.2%	Non-Toxic	67.2%	2	0	–	–	–	–	–	–
COC(=O)[C@H]1CCCN1C(=O)/C=C/C1=C(Cl)c2ccccc2CC1	Toxic	12.5 µg/mL	52.6%	Toxic	–	0	0	–	–	–	–	–	–
COC(=O)[C@H](Cc1ccc(O)cc1)NC(=O)/C=C/C1=C(Cl)c2ccccc2CC1	Non-Toxic	1.5 µg/mL	–	Non-Toxic	–	4	0	Active	> 80%	85.2%	16	Non-Toxic	–
COC(=O)CC1(NC(=O)/C=C/C2=C(Cl)c3ccccc3CC2)CCCCC1	Non-Toxic	> 50 µg/mL	–	Non-Toxic	–	0	0	–	–	–	–	–	–
COC(=O)[C@H](C)NC(=O)/C=C/C1=C(Cl)c2ccccc2CC1	Non-Toxic	25 µg/mL	–	Non-Toxic	–	0	0	–	–	–	–	–	–
COC(=O)C(C)(C)NC(=O)/C=C/C1=C(Cl)c2ccccc2CC1	Non-Toxic	12.5 µg/mL	41.4%	Non-Toxic	–	0	0	–	–	–	–	–	–
COC(=O)[C@H](Cc1ccccc1)NC(=O)/C=C/C1=C(Cl)c2ccccc2CC1	Non-Toxic	12.5 µg/mL	48%	Non-Toxic	–	0	0	–	–	–	–	–	–
CC[C@@H](C)[C@H](NC(=O)/C=C/C1=C(Cl)c2ccccc2CC1)C(=O)OC	Non-Toxic	12.5 µg/mL	58.2%	Non-Toxic	–	2	0	–	–	–	–	–	–
COC(=O)[C@H](CC(C)C)NC(=O)/C=C/C1=C(Cl)c2ccccc2CC1	Non-Toxic	12.5 µg/mL	56.2%	Non-Toxic	–	2	0	–	–	–	–	–	–
COC(=O)[C@H]1[C@H]2C[C@@H]3c4[nH]c5cc(OC)ccc5c4CCN3C[C@H]2C[C@@H](OC(=O)c2cc(OC)c(OC)c(OC)c2)[C@@H]1OC [RESERPINE]	Non-Toxic	–	–	Non-Toxic	–	2	0	Active	Active	–	–	–	–
COC(=O)CC1(NC(=O)/C=C/C2=C(Cl)c3ccccc3CC2)CCC(C(C)(C)C)CC1 (configuration not stated)	Non-Toxic	> 50 µg/mL	–	Non-Toxic	–	0	0	–	–	–	–	–	–
COC(=O)CCCNC(=O)/C=C/C1=C(Cl)c2ccccc2CC1	Non-Toxic	> 50 µg/mL	–	Non-Toxic	–	0	0	–	–	–	–	–	–
COC(=O)CCNC(=O)/C=C/C1=C(Cl)c2ccccc2CC1	Non-Toxic	25 µg/mL	–	Non-Toxic	–	0	0	–	–	–	–	–	–
COC(=O)CNC(=O)/C=C/C1=C(Cl)c2ccccc2CC1	Non-Toxic	> 50 µg/mL	–	Non-Toxic	–	0	0	–	–	–	–	–	–
COC(=O)[C@H](Cc1c[nH]c2ccccc12)NC(=O)/C=C/C1=C(Cl)c2ccccc2CC1	Non-Toxic	1.5 µg/mL	–	Non-Toxic	–	4	0	inactive	> 80%	83.9%	16	Non-Toxic	–
COC(=O)[C@@H]1CCCN1C(=O)/C=C/C1=C(Cl)c2ccccc2CC1	Non-Toxic	6.25 µg/mL	80.3%	Non-Toxic	> 80%	2	0	–	–	–	–	–	50 µg/mL
CCC(/C=C/C(=O)N1CCCCC1)=C\c1ccc2c(c1)OCO2	Non-Toxic	6.25 µg/mL	–	Non-Toxic	–	4	0	–	–	68.8%	–	–	–
